Legend:
[1] = test system: TOPFlash luciferase reporter (three wild-type Tcf4 binding sites) in β-catenin activated HEK293 cells; test: TOPFlash luciferase reporter assay; assay type: cell-based; conditions: 24 h
In short: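 HEK293 cells were co-transfected with FuGENE 6, using 45 ng TOPFlash or FOPFlash reporter plus 135 ng pcDNA3.1-β-catenin. Cells were grown 24 h in DMEM with 10% FBS at 37 °C, then treated with test compound at various concentrations. After 24 h, luciferase activity was read by a dual-luciferase system, normalized, and compared with DMSO-treated cells. Triplicate; unpaired two-tailed t-test.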

[2] = target: T1, β-catenin/Tcf PPI (human β-catenin residues 138–781 / fluorescein-labeled human Tcf4 residues 7–51) (Homo sapiens, UniProt P35222); assay type: binding
T1 sequence (P35222 138-781): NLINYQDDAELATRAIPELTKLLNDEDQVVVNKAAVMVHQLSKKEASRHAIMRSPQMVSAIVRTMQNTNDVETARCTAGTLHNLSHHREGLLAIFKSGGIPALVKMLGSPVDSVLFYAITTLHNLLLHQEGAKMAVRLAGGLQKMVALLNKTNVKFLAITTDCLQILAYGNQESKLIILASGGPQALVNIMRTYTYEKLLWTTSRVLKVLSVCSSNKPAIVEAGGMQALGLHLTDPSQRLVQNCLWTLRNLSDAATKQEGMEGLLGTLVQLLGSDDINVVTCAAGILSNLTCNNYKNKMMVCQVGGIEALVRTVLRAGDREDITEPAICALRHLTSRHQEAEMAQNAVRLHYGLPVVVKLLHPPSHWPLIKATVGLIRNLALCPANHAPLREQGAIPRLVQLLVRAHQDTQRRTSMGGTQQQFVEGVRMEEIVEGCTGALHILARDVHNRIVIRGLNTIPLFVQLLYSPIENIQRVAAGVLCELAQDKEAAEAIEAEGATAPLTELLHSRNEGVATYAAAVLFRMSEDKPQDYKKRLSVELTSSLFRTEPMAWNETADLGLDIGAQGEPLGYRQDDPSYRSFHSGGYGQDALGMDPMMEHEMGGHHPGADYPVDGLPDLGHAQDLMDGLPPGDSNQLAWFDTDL

[3] = test system: β-catenin/Tcf PPI in HCT116 cells; test: Co-IP in HCT116 cells, β-catenin/Tcf; assay type: cell-based; conditions: HCT116 cells treated 24 h
[4] = test system: β-catenin/E-cadherin PPI in HCT116 cells; test: Co-IP in HCT116 cells, β-catenin/E-cadherin; assay type: cell-based; conditions: concentrations sufficient to disrupt β-catenin/Tcf PPI
[5] = test system: β-catenin/APC PPI in HCT116 cells; test: Co-IP in HCT116 cells, β-catenin/APC; assay type: cell-based; conditions: concentrations sufficient to disrupt β-catenin/Tcf PPI
TNBC MDA-MB-231 cells [6] = test: Scratch wound healing assay; assay type: cell-based, human; conditions: 10 μM, 10% serum, mitomycin 10 μg/mL, 14 h
In short: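 Wounds were scraped with a sterile 200 µL pipette tip into ~70–80% confluent MDA-MB-231 monolayers. Cells were kept in DMEM with 10% FBS plus 10 µg/mL mitomycin to block proliferation, with test compound or vehicle (0.2% DMSO). Wounds were imaged immediately and at 14 h. […] Mean ± SD, n=3.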

TNBC MDA-MB-231 cells [7] = test: Matrigel invasion assay; assay type: cell-based, human; conditions: 10 μM, 24 h
SW480 cells = test: HPLC–MS based cell bioavailability assay; assay type: in vitro ADME; conditions: for cell-bound concentration: 37 °C, 3 h incubation in 5 mL DMEM with 10% FBS, input concentration 25 μM
[8] = unless converted into the ester form; previous study; cited from earlier work

CCOC(=O)CC[C@H](NC(=O)[C@H](CC(=O)OCC)NC(=O)[C@H](Cc1ccc2ccccc2c1)NC(=O)c1cc2cc(OC)ccc2[nH]1)C(=O)OC [(Et)-15]
TOPFlash luciferase activity ([1]; concentration of up to 200 μM): did not inhibit

COC(=O)[C@H](CCC(=O)O)NC(=O)[C@H](CC(=O)O)NC(=O)[C@H](Cc1ccc2ccccc2c1)NC(=O)c1cc2c(Cl)cc(Cl)cc2[nH]1 [Compound 19]
potency improvement over 9 [2]: ~ 3 fold

O=C(O)CC[C@H](NC(=O)[C@H](CC(=O)O)NC(=O)[C@H](Cc1ccc2ccccc2c1)NC(=O)c1cc2cc(Cl)ccc2[nH]1)C(=O)Nc1ccccc1 [Compound 21, (S)-4-((S)-3-Carboxy-2-((S)-2-(5-chloro-1H-indole-2-carboxamido)-3-(naphthalen-2-yl)propanamido)propanamido)-5-oxo-5-(phenylamino)pentanoic Acid]
potency improvement over 9 [2]: 3.4 fold

CCOC(=O)CC[C@H](NC(=O)[C@H](Cc1nn[nH]n1)NC(=O)[C@H](Cc1ccc2ccccc2c1)NC(=O)c1cc2cc(Cl)ccc2[nH]1)C(=O)Nc1ccc(OC(F)(F)F)cc1 [Compound 56, Ethyl (S)-4-((S)-2-((S)-2-(5-Chloro-1H-indole-2-carboxamido)-3-(naphthalen-2-yl)propanamido)-3-(2H-tetrazol-5-yl)-propanamido)-5-oxo-5-((4-(trifluoromethoxy)phenyl)amino)-pentanoate]
TOPFlash luciferase activity ([1]; different concentrations): suppressed the TOPFlash luciferase activities in dose-dependent manners
inhibition of β-catenin/Tcf PPI (co-IP) [3]: dose-dependently inhibited
effect on β-catenin/E-cadherin PPI (co-IP) [4]: had no effect
effect on β-catenin/APC PPI (co-IP) [5]: had no effect
inhibition of TNBC cell migration (TNBC MDA-MB-231 cells [6]): effectively inhibit
inhibition of TNBC cell invasion (TNBC MDA-MB-231 cells [7]): effectively inhibit
cell-bound concentration (SW480 cells): 1.4 nmol/million SW480 cells
transformation into 53 (SW480 cells; 24 h incubation with SW480 cells in 5 mL DMEM with 10% FBS): did not transform into 53

COC(=O)[C@H](CCC(=O)O)NC(=O)[C@H](CC(=O)O)NC(=O)[C@H](Cc1ccc2ccccc2c1)NC(=O)Cc1c[nH]c2cc(Cl)ccc12 [Compound 3]
inhibitory potency for β-catenin/Tcf PPI in words [2]: great loss of potency

O=C(O)CC[C@H](NC(=O)[C@H](Cc1nn[nH]n1)NC(=O)[C@H](Cc1ccc2ccccc2c1)NC(=O)c1cc2cc(Cl)ccc2[nH]1)C(=O)Nc1ccc(OC(F)(F)F)cc1 [Compound 53, (S)-4-((S)-2-((S)-2-(5-Chloro-1H-indole-2-carboxamido)-3-(naphthalen-2-yl)propanamido)-3-(2H-tetrazol-5-yl)propanamido)-5-oxo-5-((4-(trifluoromethoxy)phenyl)amino)pentanoic Acid]
cell-bound concentration (SW480 cells): 0.17 nmol/million SW480 cells

NC(=O)CC[C@H](NC(=O)[C@H](Cc1nn[nH]n1)NC(=O)[C@H](Cc1ccc2ccccc2c1)NC(=O)c1cc2cc(Cl)ccc2[nH]1)C(=O)Nc1ccc(OC(F)(F)F)cc1 [Compound 55, (S)-2-((S)-2-((S)-2-(5-Chloro-1H-indole-2-carboxamido)-3-(naphthalen-2-yl)propanamido)-3-(2H-tetrazol-5-yl)propanamido)-N^1-(4-(trifluoromethoxy)phenyl)pentanediamide]
TOPFlash luciferase activity ([1]; different concentrations): suppressed the TOPFlash luciferase activities in dose-dependent manners

COC(=O)[C@H](CCC(=O)O)NC(=O)[C@H](CC(=O)O)NC(=O)[C@H](Cc1ccc2ccccc2c1)NC(=O)Cc1cc2cc(Cl)ccc2[nH]1 [Compound 1]
activity in cell-based assays [8]: almost inactive

COC(=O)[C@H](CCC(=O)O)NC(=O)[C@H](CC(=O)O)NC(=O)[C@H](Cc1ccc2ccccc2c1)NC(=O)Cc1c[nH]c2ccc(Cl)cc12 [Compound 2]
inhibitory potency for β-catenin/Tcf PPI in words [2]: great loss of potency

Source: paper PMC6931396 (Journal of medicinal chemistry, 2019)
